Avidin fluor: avidin bead compound fluorescence profile; 220,000 tested, 0.38% active; Avidin beads, compound fluorescence 488/530 nm, flow cytometry; stronger effect = higher value; fluorescence (KMESF) at 10 µM; in the data active = fluorescence above about 47
Lmaj promast: Leishmania major promastigote growth inhibition | Leishmania major promastigotes, resazurin fluorescence viability | inhibition, % at 10 µM | 200,000 tested, 9% active | AID 1063;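 also: promastigotes grown with compound for 44 hours at 28 °C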
ABCG2 block: inhibitors of human ABCG2 transporter, ABCB1 counter-screen; AID 1325; IgMXP3 cells, JC-1 efflux, flow cytometry; 190,000 tested, 0.1% active; inhibition, % at 6.6 µM; Q9UNQ0;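 active = inhibition above 80%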
Target sequence (Q9UNQ0 whole entry, looked up): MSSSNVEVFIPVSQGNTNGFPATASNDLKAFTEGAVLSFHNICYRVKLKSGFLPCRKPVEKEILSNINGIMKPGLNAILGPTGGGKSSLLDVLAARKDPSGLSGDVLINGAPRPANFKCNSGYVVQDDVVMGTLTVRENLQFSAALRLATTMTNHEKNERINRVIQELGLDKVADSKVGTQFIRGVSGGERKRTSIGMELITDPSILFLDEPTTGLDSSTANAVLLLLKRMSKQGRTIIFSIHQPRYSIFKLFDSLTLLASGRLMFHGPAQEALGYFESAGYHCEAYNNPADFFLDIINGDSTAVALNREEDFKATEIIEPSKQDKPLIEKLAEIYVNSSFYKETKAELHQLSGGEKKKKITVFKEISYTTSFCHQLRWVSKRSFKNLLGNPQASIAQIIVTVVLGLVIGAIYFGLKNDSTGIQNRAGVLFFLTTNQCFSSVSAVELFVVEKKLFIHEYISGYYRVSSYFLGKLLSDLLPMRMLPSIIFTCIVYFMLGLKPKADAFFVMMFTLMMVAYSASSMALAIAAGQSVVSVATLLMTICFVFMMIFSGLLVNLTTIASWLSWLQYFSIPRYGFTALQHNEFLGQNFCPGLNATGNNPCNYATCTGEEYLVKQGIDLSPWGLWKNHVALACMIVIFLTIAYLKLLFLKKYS
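Test system: ABCG2 IgMXP3 and barcoded ABCB1 CCRF-Adr cell mix; Schedule: cells with compound and JC-1, 10 min at 25 °C, rotating, no wash; Technique: flow cytometry of retained JC-1 fluorescence; Measure: % inhibition of efflux relative to nicardipine and DMSO; Controls: nicardipine high and DMSO low controls.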
PKD1 inh: inhibitors of human PKD1 kinase; Q15139; PKD1 kinase fluorescence polarization assay; inhibition, % (concentration not given with the values); 200,000 tested, 0.056% active
ABCB1 block: human ABCB1 inhibition, ABCG2 as counter-screen | P08183 | CCRF-Adr cells, JC-1 efflux, flow cytometry | inhibition, % at 6.6 µM | 190,000 tested, 0.067% active; in the data active = inhibition above about 40%;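 also: higher value means more JC-1 retained so stronger ABCB1 efflux block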
GSH bead fluor: compound fluoresces at 488/530 nm on GSH beads | fluorescence (KMESF) at 10 µM | AID 1776 | GSH beads flow cytometry, compound fluorescence 488/530 nm; stronger effect = higher value | 190,000 tested, 0.25% active; in the data active = fluorescence above about 89;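 also: glutathione beads carrying GST-tagged Bcl family fusion proteins plus one bare bead set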
A number is an active result; - = inactive; . = no result given. Many of the other results were omitted from the sample, so hits are more common in it than they were. Rule as the data show it, unless noted: active = inhibition above about 50%; inactive = the rest.

SMILES	Avidin fluor	Lmaj promast	ABCG2 block	PKD1 inh	ABCB1 block	GSH bead fluor
CC1(C)Cc2c(C#N)c(SCC(=O)c3ccccc3)nc(N3CCCC3)c2CO1	.	-	.	-	.	.
CC(C(=O)Nc1ccc(S(=O)(=O)N2CCCCC2)cc1)N1CCN(c2ccccn2)CC1 (configuration not stated)	-	-	-	-	-	-
CNC(=S)N1CCN(C(=O)c2ccco2)CC1	-	75	-	-	-	-
OCCNCc1cccc(Br)c1	-	-	-	-	-	-
c1ccc(C2Oc3ccccc3C3CC(c4cccs4)=NN32)cc1 (configuration not stated)	-	-	-	-	-	-
O=C(CN1CCN(c2ncc(C(F)(F)F)cc2Cl)CC1)N1CCN(c2ncc(C(F)(F)F)cc2Cl)CC1	-	50	-	-	-	-
CCc1nc(C)cn1S(=O)(=O)c1ccc([N+](=O)[O-])cc1	-	100	-	-	-	-
CCN(C(=O)CN1CCOCC1)C1(C)C(=O)c2ccccc2C1=O	-	-	-	-	-	-
O=C(Cn1cnc([N+](=O)[O-])n1)N/N=C/c1ccc2ccccc2c1	-	96	-	-	-	-
O=c1c2c3c(sc2n2cnnc2n1Cc1ccccc1)CN(Cc1ccccc1)CC3	.	100	.	-	.	.
Cc1cc(N/N=C/c2cccc(Cl)c2)nc(NCc2ccccc2)n1	-	77.1	-	-	-	-
COc1ccccc1CCc1nnc(CCC(=O)NC(C)Cn2nc(C)cc2C)o1 (configuration not stated)	-	-	-	-	-	-
COc1ccc(NC(=S)N2CCCN(Cc3cc(C)ccc3C)C2)cc1	-	55	-	-	-	-
Cc1cccc(NC(=S)NCCC(c2ccccc2)c2ccccc2)c1	-	97	-	-	-	-
Cc1cc([N+](=O)[O-])ccc1NC(=O)Nc1ccc(F)cc1F	-	66.5	-	-	-	-
COc1ccccc1N1CCN(C(c2cccs2)c2nnnn2C2CCCC2)CC1 (configuration not stated)	-	-	-	-	-	-
Cc1ccc(/C=N/n2c(C)nc3ccccc3c2=O)s1	-	-	-	-	-	-
Cc1ccc(/C=C/C(=O)NC(=S)Nc2ccccc2C(=O)NC2CCCCC2)cc1	-	83.2	-	-	-	-
O=C(c1ccc(S(=O)(=O)N2CCCCCC2)cc1)N1CCC(CN2C(=O)c3cccc4cccc(c34)C2=O)CC1	-	80.2	-	-	-	-
NS(=O)(=O)c1ccc(NC(=S)Nc2ccn(Cc3cccc4ccccc34)n2)cc1	-	-	-	-	-	-
COc1cccc(CNc2ccc(S(N)(=O)=O)cc2)c1OCc1ccccc1F	-	65.3	-	-	-	-
COCCNC(=O)Cn1c(=O)n(CCCCCC(=O)Nc2ccccc2)c(=O)c2sccc21	-	-	-	-	-	-
O=C(NCC1CCCO1)C(c1ccncc1)N(Cc1ccc(F)cc1)C(=O)CN1C(=O)c2ccccc2S1(=O)=O (configuration not stated)	-	-	-	-	-	-
Cc1ccc2[nH]c3c(c2c1)CC/C(=C/c1ccccc1)C3=O	194	-	-	-	-	-
O=C(CNC(=O)c1cccc(F)c1)N/N=C/c1ccc([N+](=O)[O-])s1	-	100.4	-	-	-	-
SMILES	Avidin fluor	Lmaj promast	ABCG2 block	PKD1 inh	ABCB1 block	GSH bead fluor
CCSc1nnc(NC(=O)c2cccnc2Cl)s1	-	-	-	-	-	-
N/C(=N\OC(=O)c1ccco1)c1ccc(Cl)cc1	63	-	-	-	-	-
O=C(Cc1ccccc1)N1CCN=C1SCc1ccc([N+](=O)[O-])cc1	-	92.7	-	-	-	-
CCN(CC)c1ccc(Nc2nc(N3CCOCC3)c3ccccc3n2)cc1	-	96.7	-	-	-	-
COc1ccc(OC)c(C2=NOC(C(=O)Nc3cccc(C(C)=O)c3)C2)c1 (configuration not stated)	413	-	-	-	-	-
CCOC(=O)C1CCCN(Cc2nc(CC3CC3)no2)C1 (configuration not stated)	-	.	.	.	.	.
O=C1Nc2ccc(Cl)cc2/C1=C/C1CC=CCC1 (configuration not stated)	-	96	-	-	-	-
CCCCOC(=O)/C(=C\c1ccc([N+](=O)[O-])o1)NC(=O)c1ccccc1	-	83	-	-	-	-
C=CCC(c1ccccc1F)N(CCN1CCOCC1)C(=O)Nc1cccc(Cl)c1 (configuration not stated)	-	93.2	-	-	-	-
C/C(=N\NC(=O)CSc1nc(C)cc(C)n1)c1ccc2c(c1)OCCO2	-	-	-	-	-	-
COc1ccc(C=O)cc1OS(=O)(=O)c1ccc(NC(C)=O)cc1	-	-	-	-	-	-
Nn1c(Cc2cccc3ccccc23)nnc1SCc1c(Cl)cccc1Cl	-	-	-	-	-	-
Cc1ccccc1N1Cc2ccccc2C1	-	-	-	-	-	-
COCCCn1c(SCC(=O)Nc2ccc(C(=O)OC)cc2)nc2ccccc2c1=O	-	89	-	-	-	-
O=S(=O)(Nc1ccc(N2CCCCC2)cc1)c1ccc(F)c(F)c1	-	67	-	-	-	-
CCN1CCN(c2ncc3c(n2)CC(c2ccc(OC)c(OC)c2)CC3=O)CC1 (configuration not stated)	-	99	-	-	-	-
COc1ccc(S(=O)(=O)N(CC(C)C)CC(C)C)c2cccnc12	-	72.2	-	-	-	-
CCN(CC)c1ccc(/C=N/NC(=O)c2c(Cl)cnn2C)c(O)c1	-	99	-	-	-	-
CC(C)C(=O)OCc1cn(-c2ccc(Cl)c(Cl)c2)nn1	-	-	-	-	-	-
Cc1cc(C)c2c(N)c(C(=O)c3ccc(Cl)cc3)sc2n1	-	71	-	-	-	-
Cc1cccc(CCNC(=O)C2CCN(S(=O)(=O)c3c(C)noc3C)CC2)c1	-	100	-	-	-	-
Cc1noc(C)c1C(=O)NCc1ccccc1F	-	-	-	-	-	-
Cc1ncc([N+](=O)[O-])n1CC(=O)NC1CCCCC1	-	83	-	-	-	-
O=C(CC(c1ccccc1)c1ccccc1O)NCc1ccccc1Cl (configuration not stated)	-	51	-	-	-	-
CCN(CC)S(=O)(=O)c1cc(NS(=O)(=O)c2c(Cl)cccc2Cl)ccc1C	-	-	-	-	-	-
COC(=O)C1=C(O)/C(=C\c2ccc(CNS(=O)(=O)c3ccc(Cl)cc3)o2)N=C1C	-	53	-	-	-	-
N#Cc1c(N)nc(SCc2ccncc2)c(C#N)c1-c1cccs1	-	-	-	-	-	-
Cc1c(Cl)cccc1N=c1c([N+](=O)[O-])nn(-c2ccccc2)n1O	-	-	-	-	-	-

Screening data from PubChem.
